{"source": "paper PMC10958515", "about": "(ACS Chemical Neuroscience, 2024)", "key": {"NaV": {"test_system": "NaV", "settings": "cited from earlier work"}, "seizures": {"test_system": "seizures", "settings": "cited from earlier work"}, "hNaV1.2": {"biological_target": "hNaV1.2 (Homo sapiens, UniProt Q99250)", "test": "Qube automated patch-clamp, NaV subtype inhibition", "assay_type": "cell-based"}, "NaV1.6 [1]": {"biological_target": "T1, NaV1.6 (Homo sapiens, UniProt Q9UQD0)", "T1 sequence (Q9UQD0 whole entry)": "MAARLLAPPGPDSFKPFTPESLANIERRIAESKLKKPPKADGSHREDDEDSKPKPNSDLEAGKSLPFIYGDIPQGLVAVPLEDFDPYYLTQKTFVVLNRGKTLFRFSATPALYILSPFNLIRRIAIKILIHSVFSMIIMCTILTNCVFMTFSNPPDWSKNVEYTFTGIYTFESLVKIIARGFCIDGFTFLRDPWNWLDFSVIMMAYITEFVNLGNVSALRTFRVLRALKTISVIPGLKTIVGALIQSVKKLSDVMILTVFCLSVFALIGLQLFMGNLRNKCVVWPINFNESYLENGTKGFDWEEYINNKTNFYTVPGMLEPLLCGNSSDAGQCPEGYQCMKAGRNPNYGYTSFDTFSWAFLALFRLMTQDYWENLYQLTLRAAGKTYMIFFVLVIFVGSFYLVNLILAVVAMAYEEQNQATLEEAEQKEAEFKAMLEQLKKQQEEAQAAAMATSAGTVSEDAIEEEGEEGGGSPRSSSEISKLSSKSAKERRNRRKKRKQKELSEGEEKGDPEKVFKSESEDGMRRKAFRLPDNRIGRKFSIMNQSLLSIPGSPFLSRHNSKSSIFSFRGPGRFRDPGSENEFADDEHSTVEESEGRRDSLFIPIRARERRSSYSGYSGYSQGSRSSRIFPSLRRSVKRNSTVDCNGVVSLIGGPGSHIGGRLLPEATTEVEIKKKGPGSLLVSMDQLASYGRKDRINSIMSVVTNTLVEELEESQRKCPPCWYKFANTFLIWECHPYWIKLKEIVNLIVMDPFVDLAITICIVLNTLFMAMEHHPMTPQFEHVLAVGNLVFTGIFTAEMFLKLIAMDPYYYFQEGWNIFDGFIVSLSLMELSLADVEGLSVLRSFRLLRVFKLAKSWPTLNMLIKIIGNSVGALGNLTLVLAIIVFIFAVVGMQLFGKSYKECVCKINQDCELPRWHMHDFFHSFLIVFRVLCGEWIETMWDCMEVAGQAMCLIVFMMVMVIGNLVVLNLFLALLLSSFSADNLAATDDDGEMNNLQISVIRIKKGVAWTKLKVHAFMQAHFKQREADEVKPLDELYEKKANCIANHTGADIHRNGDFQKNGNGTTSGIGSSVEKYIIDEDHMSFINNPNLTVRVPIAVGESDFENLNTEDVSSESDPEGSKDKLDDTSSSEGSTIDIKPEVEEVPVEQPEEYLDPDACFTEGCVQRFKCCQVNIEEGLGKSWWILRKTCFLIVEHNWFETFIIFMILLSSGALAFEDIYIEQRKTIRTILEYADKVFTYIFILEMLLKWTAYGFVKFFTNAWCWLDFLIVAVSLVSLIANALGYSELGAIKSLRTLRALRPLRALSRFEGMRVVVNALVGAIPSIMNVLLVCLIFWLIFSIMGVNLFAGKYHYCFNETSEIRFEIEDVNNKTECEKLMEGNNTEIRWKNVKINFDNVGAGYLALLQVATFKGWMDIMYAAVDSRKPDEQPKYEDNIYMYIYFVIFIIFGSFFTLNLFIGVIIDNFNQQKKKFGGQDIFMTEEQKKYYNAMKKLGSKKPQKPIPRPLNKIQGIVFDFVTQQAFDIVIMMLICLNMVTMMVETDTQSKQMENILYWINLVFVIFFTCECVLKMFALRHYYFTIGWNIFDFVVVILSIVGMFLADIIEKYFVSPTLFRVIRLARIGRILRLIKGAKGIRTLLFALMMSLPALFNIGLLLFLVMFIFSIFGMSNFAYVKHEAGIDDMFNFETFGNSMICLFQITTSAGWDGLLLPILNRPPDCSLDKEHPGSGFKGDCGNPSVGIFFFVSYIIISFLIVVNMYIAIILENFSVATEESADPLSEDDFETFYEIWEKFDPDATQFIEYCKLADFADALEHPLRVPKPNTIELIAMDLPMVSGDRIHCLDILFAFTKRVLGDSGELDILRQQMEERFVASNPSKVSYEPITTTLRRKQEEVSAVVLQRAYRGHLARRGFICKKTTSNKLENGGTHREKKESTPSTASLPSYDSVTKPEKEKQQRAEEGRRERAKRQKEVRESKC", "T1 sequence (Q92913 1-192 isoform Q92913-2 partner)": "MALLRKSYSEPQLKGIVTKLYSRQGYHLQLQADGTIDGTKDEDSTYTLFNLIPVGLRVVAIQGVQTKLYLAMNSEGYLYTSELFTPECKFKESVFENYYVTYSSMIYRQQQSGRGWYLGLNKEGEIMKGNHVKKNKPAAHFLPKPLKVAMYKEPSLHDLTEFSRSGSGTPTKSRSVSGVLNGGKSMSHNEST", "test": "Steady-state and use-dependent inhibition", "assay_type": "cell-based", "settings": "V0.5 holding potential"}, "hNaV1.5": {"biological_target": "hNaV1.5 (Homo sapiens, UniProt Q14524)", "sequence (Q14524 whole entry)": "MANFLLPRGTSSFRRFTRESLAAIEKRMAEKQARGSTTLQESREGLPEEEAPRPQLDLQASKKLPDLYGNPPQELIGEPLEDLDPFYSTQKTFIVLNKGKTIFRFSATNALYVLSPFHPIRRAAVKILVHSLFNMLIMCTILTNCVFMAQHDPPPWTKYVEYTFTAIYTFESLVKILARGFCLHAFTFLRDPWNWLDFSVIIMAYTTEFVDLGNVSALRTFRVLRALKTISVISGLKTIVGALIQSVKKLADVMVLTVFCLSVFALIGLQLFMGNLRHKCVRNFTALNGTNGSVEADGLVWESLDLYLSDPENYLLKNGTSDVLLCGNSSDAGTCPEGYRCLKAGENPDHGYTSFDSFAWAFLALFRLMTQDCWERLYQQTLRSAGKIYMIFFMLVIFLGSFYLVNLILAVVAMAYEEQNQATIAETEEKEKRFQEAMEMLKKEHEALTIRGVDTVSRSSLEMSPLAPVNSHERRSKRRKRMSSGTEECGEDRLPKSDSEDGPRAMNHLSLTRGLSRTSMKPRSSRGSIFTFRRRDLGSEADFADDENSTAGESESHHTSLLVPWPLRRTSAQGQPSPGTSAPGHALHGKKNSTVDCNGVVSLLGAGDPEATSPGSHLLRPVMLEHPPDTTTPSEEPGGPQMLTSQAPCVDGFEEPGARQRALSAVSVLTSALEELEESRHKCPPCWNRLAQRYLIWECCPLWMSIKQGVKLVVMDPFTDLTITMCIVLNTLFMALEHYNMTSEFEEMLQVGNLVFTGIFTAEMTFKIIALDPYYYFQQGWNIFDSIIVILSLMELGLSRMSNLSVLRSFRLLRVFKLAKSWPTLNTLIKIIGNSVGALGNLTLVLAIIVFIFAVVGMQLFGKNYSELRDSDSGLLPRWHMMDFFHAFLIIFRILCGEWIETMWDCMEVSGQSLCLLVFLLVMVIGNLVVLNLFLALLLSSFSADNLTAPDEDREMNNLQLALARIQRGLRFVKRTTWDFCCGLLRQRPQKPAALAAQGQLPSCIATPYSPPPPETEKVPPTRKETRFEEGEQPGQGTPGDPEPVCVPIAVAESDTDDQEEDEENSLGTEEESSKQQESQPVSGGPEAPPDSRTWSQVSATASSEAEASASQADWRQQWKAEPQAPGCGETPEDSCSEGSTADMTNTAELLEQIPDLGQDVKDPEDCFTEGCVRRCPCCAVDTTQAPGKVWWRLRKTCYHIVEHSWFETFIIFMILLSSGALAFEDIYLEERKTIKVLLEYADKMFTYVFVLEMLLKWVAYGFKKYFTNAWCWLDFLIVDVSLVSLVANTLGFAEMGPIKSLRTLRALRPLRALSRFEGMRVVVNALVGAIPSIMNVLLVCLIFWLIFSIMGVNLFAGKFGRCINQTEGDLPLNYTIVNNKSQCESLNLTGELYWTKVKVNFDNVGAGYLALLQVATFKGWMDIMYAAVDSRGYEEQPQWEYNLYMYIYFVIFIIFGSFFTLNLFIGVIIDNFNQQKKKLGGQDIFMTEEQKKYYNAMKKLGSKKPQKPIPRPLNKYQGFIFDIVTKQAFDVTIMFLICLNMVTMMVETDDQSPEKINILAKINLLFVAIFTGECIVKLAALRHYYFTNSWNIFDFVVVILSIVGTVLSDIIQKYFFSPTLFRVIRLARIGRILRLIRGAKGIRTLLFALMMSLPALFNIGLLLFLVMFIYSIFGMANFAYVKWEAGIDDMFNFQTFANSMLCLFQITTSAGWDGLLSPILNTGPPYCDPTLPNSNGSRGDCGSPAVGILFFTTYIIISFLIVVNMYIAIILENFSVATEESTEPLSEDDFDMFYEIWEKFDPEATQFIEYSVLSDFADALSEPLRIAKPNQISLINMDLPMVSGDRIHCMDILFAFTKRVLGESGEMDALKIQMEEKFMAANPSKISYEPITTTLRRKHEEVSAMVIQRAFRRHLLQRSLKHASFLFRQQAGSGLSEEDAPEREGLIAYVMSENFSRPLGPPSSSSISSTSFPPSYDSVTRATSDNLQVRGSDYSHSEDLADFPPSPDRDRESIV", "test": "Qube automated patch-clamp, NaV subtype inhibition", "assay_type": "cell-based"}, "hNaV1.1": {"biological_target": "hNaV1.1 (Homo sapiens, UniProt P35498)", "test": "Qube automated patch-clamp, NaV subtype inhibition", "assay_type": "cell-based"}, "NaV1.6 [2]": {"biological_target": "T1, NaV1.6", "test": "Recovery from inactivation in presence of compound", "assay_type": "cell-based", "method_in_brief": "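Human NaV1.6 cells on an automated planar patch-clamp platform at 27 °C. From −120 mV, a 10 s prepulse to 0 mV is followed by a 0 mV test pulse at varying intervals. Mean normalized recovery in compound is fitted biexponentially, and the slow time constant is plotted against concentration. The fraction recovered at 1.7 s quantifies the concentration dependence.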"}, "[3]": {"settings": "IC50 for steady-state inhibition (P1), first pulse"}}, "note": "Read-outs that look alike come from different tables or passages of the source."}
{"smiles": "COC[C@@H](NC(C)=O)C(=O)NCc1ccccc1", "note": "[lacosamide]", "values": [{"measurement": "potency range", "setting": "NaV", "result": "10 to 100", "unit": "µM"}]}
{"smiles": "Nc1nnc(-c2cccc(Cl)c2Cl)c(N)n1", "note": "[lamotrigine]", "values": [{"measurement": "potency range", "setting": "NaV", "result": "10 to 100", "unit": "µM"}]}
{"smiles": "Cc1cc(S(=O)(=O)Nc2cscn2)c(F)cc1N(C)[C@H]1CCN(Cc2ccccc2)C1", "note": "[NBI-921352]", "values": [{"measurement": "efficacy in seizure models in vivo", "setting": "seizures", "result": "efficacious and have improved tolerability in rodent seizure models"}]}
{"smiles": "NC(=O)N1c2ccccc2C=Cc2ccccc21", "note": "[carbamazepine]", "values": [{"measurement": "IC50", "setting": "hNaV1.2", "result": 67.4, "unit": "µM"}, {"measurement": "IC50", "setting": "NaV1.6 [1]; IC50 for UDB (P500), 500th pulse", "result": 16.2, "unit": "µM"}, {"measurement": "IC50", "setting": "NaV1.6 [1]; [3]", "result": 17, "unit": "µM"}, {"measurement": "IC50", "setting": "hNaV1.5", "result": 41.1, "unit": "µM"}, {"measurement": "IC50", "setting": "hNaV1.1", "result": 39.3, "unit": "µM"}]}
{"smiles": "O=C1NC(=O)C(c2ccccc2)(c2ccccc2)N1", "note": "[phenytoin]", "values": [{"measurement": "IC50", "setting": "NaV1.6 [1]; [3]", "result": 12.1, "unit": "µM"}, {"measurement": "IC50", "setting": "NaV1.6 [1]; read-out: IC50 for UDB (P500), 500th pulse", "result": 6.8, "unit": "µM"}, {"measurement": "IC50", "setting": "hNaV1.5", "result": 23.8, "unit": "µM"}, {"measurement": "time to fully equilibrate with the inactivated states", "setting": "NaV1.6 [2]", "result": "≤ 10", "unit": "s"}]}
